For assay [1], the target named is P2Y purinoceptor 1 (Meleagris gallopavo) (UniProt P49652). In words: Antagonist activity at P2Y1 receptor measured as capacity to inhibit phospholipase C stimulation elicited by 10 nM 2-MeSATP. The class given is functional. The method in brief: (§1)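 The PLC assay uses [3H]inositol-labelled turkey erythrocyte ghosts (~175 μg protein) in HEPES buffer, pH 7.0, with 1 μM GTPγS. Ghosts are incubated 5 min at 30 °C with 10 nM 2-MeSATP plus graded analogue concentrations. [3H]inositol phosphates are separated by anion exchange. IC50 is the concentration inhibiting 50% of the 2-MeSATP response. Maximal inhibition is 100 minus residual stimulation at the top concentration. Each curve was run at least 3 times in duplicate or triplicate.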
Sequence of P2Y purinoceptor 1 (Meleagris gallopavo) (P49652 whole entry): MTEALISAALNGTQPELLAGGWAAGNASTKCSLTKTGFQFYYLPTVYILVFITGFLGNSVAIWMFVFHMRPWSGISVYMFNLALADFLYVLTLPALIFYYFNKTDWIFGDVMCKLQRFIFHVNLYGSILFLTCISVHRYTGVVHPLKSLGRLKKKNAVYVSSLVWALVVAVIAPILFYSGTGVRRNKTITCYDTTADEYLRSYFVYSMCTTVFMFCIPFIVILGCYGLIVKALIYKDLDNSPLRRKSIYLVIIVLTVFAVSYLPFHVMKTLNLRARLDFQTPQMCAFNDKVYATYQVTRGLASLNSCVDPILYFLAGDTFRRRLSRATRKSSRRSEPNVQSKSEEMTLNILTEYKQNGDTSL

For assay [2], the target named is T1, P2Y purinoceptor 1 (Meleagris gallopavo, UniProt P49652). In words: Antagonist activity at P2Y1 receptor measured as capacity to inhibit 50% of phospholipase C stimulation elicited by 10 nM 2-MeSATP. The class given is functional. The method in brief:
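Ghosts are incubated 5 min at 30 °C with 10 nM 2-MeSATP plus graded analogue concentrations. [3H]inositol phosphates are separated by anion exchange. Maximal inhibition is 100 minus residual stimulation at the top concentration. Each curve was run at least 3 times in duplicate or triplicate.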

In assay [3] the target is P2Y purinoceptor 1 (Meleagris gallopavo) (UniProt P49652). In words: Agonist activity at P2Y1 receptor measured as capacity to stimulate phospholipase C in turkey erythrocyte membranes. The class given is functional, cell membranes. The method in brief:
(§2)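 Turkey erythrocytes labelled with 2-[3H]myo-inositol in inositol-free DMEM for 18–24 h at 37 °C, 5% CO2. Ghosts made by hypotonic lysis. Labelled ghosts (~175 μg protein) incubated 5 min at 30 °C with 1 μM GTPγS and test nucleotide at pH 7.0 (HEPES, KCl, CaCl2, MgSO4, EGTA). Total [3H]inositol phosphates measured by anion-exchange chromatography. EC50 from four-parameter logistic fit. Efficacy is relative to a maximal 2-MeSATP response in the same experiment.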

The target of assay [4] is T1, P2Y purinoceptor 1. Briefly: Agonist activity at P2Y1 receptor measured as capacity to stimulate 50% phospholipase C in turkey erythrocyte membranes. The class given is functional, cell membranes. In short, it runs like this: as §2
In assay [5] the target is P2Y purinoceptor 1 (Meleagris gallopavo) (UniProt P49652). In words: Agonist activity at P2Y1 receptor measured as capacity to stimulate phospholipase C in turkey erythrocyte membranes; NE=No effect. The class given is functional, cell membranes. In short, it runs like this:
as §2

Assay [6] shares this target. Briefly: Antagonist activity at P2Y1 receptor measured as capacity to inhibit phospholipase C stimulation elicited by 10 nM 2-MeSATP; NE=No effect. The class given is functional. The method in brief:
as §1

For assay [7] the target is unchanged. Briefly: Antagonist activity at P2Y1 receptor measured as capacity to inhibit phospholipase C stimulation elicited by 10 nM 2-MeSATP; Small inhibition at 30-100 uM. The class given is functional. To be noted: filed as antagonist. In short, it runs like this: as §1
Assay [8] has the same target. Briefly: Antagonist activity at P2Y1 receptor measured as capacity to inhibit phospholipase C stimulation elicited by 10 nM 2-MeSATP; No effect or small inhibition. The class given is functional. In short, it runs like this: as §1
Assay [9] shares this target. Briefly: Agonist activity at P2Y1 receptor measured as capacity to stimulate phospholipase C in turkey erythrocyte membranes; No effect or small inhibition. The class given is functional, cell membranes. In short, it runs like this:
as §2

pEC50, pIC50: −log10 of the molar value. Active and inactive are the calls of the source. The calls are words filed in the database; no cut-off is given here.

As usually defined, the pIC50 is the negative decadic logarithm of the IC50, by convention in mol/L. What is called pEC50 is −log10 of the EC50, conventionally taken in molar units.

T1 sequence (P49652 whole entry): as above

As to `Nc1ncnc2c1ncn2[C@@H]1O[C@H](COP(=O)(O)O)[C@@H](O)[C@H]1OP(=O)(O)O`, the Max inhibition in assay [1] came to 75%. The molecule further gave a pIC50 at P2Y purinoceptor 1 [2] of 5.07. The Max increase in assay [3] amounted to 25%. The molecule also had a pEC50 at P2Y purinoceptor 1 [4] of 5.86.
In assay [1], `Nc1ncnc2c1ncn2[C@H]1C[C@H](OP(=O)(O)O)[C@@H](COP(=O)(O)O)O1` returned a Max inhibition of 87%. Besides, the pIC50 at P2Y purinoceptor 1 [2] was 5.24. Besides, in [3], the Max increase was 12%. The molecule further had a pEC50 at P2Y purinoceptor 1 [4] of 5.20.
Take `CCNc1ncnc2c1ncn2[C@H]1C[C@H](OP(=O)(O)O)[C@@H](COP(=O)(O)O)O1`: the Max inhibition in [1] stood at 100%. The molecule further had a pIC50 against P2Y purinoceptor 1 [2] of 5.97. For the same molecule, in assay [5], the Max increase result was “inactive”.
In assay [1], `Nc1ncnc2c1ncn2[C@@H]1O[C@H](COP(=O)(O)O)[C@H]2OP(=O)(O)O[C@H]21` yielded a Max inhibition of 73%. This molecule had a Max increase in [3] of 43%.
For the molecule `Nc1ncnc2c1ncn2C1OC(COP(=O)(O)O)CC1OP(=O)(O)O` (stereo not given), the Max inhibition in [1] is 81%. This molecule gave a pIC50 against P2Y purinoceptor 1 [2] of 4.96. The Max increase in [3] is 16%. The same molecule showed a negative-log EC50 (pEC50) at P2Y purinoceptor 1 [4] of 5.08.
`Nc1ncnc2c1ncn2C1O[C@H](COP(=O)(O)OP(=O)(O)OC2O[C@H](CO)[C@@H](O)[C@H]2O)[C@@H](O)[C@H]1OP(=O)(O)O` (stereo not given in full) yielded a Max inhibition in assay [1] of 50%. The same molecule had a pIC50 on P2Y purinoceptor 1 [2] of less than 4.00. The Max increase in assay [3] turned out to be 50%. At P2Y purinoceptor 1 [4], this molecule gave a pEC50 of less than 4.00.
Take `Nc1ncnc2c1ncn2[C@H]1C[C@H](OP(O)(O)=S)[C@@H](COP(O)(O)=S)O1`: in [1], the Max inhibition was determined as 91%. The same molecule showed a pIC50 at P2Y purinoceptor 1 [2] of 4.06. Moreover, the Max increase in assay [3] was found to be 9%.
Take `NCCCCCCNc1ncnc2c1ncn2[C@@H]1O[C@H](COP(=O)(O)O)[C@@H](O)[C@H]1OP(=O)(O)O`: the Max inhibition entry in assay [6] is “inactive”. For the same molecule, in assay [5], the Max increase result was “inactive”.
As for `Nc1ncnc2c1ncn2[C@@H]1O[C@H](COP(=O)(O)O)[C@@H](OP(=O)(O)O)[C@H]1O`, in assay [1], the Max inhibition came to 77%. The pIC50 against P2Y purinoceptor 1 [2] was 5.38. Further, in [3], the Max increase turned out to be 21%. In addition, the pEC50 at P2Y purinoceptor 1 [4] is 5.89.
Take `O=P(O)(O)OC[C@H]1O[C@@H](n2cnc3c2ncn2ccnc32)C[C@@H]1OP(=O)(O)O`: in assay [6], the Max inhibition entry is “inactive”. Moreover, in [5], the Max increase entry is “inactive”.
For `CSc1nc(N)c2ncn([C@H]3C[C@H](OP(=O)(O)O)[C@@H](COP(=O)(O)O)O3)c2n1`, the Max inhibition in assay [1] came out at 77%. At P2Y purinoceptor 1 [2], this molecule had a pIC50 of 5.68. In [3], this molecule registered a Max increase of 22%. At P2Y purinoceptor 1 [4], this molecule gave a pEC50 of 6.26.
With `CSc1ncnc2c1ncn2[C@H]1C[C@H](OP(=O)(O)O)[C@@H](COP(=O)(O)O)O1`, in [1], the Max inhibition was found to be 78%. On P2Y purinoceptor 1 [2], this molecule gave a pIC50 of 4.54. Besides, the Max increase entry in [5] is “inactive”.
For `Nc1ncnc2c1nc(Br)n2[C@H]1C[C@H](OP(=O)(O)O)[C@@H](COP(=O)(O)O)O1`, in that order: 100%, 4.44 and “inactive”.
Turning to `CC(C)(COP(=O)(O)OP(=O)(O)OC[C@H]1O[C@@H](n2cnc3c(N)ncnc32)[C@H](OP(=O)(O)O)[C@@H]1O)C(O)C(=O)NCCC(=O)NCCS` (stereo not given in full), the Max inhibition in [1] worked out at 72%. Further, the pIC50 against P2Y purinoceptor 1 [2] was 4.14. Besides, in assay [3], the Max increase turned out to be 43%. Further, the negative-log EC50 (pEC50) at P2Y purinoceptor 1 [4] was less than 4.00.
Consider `O=C(Nc1ncnc2c1ncn2[C@H]1C[C@H](OP(=O)(O)O)[C@@H](COP(=O)(O)O)O1)c1ccccc1`, for which, in assay [6], the Max inhibition result is “inactive”. Besides, the Max increase result in assay [5] is “inactive”.
Take `Nc1ncnc2c1ncn2C1OC(CCl)CC1OP(=O)(O)O` (stereo not given): the Max inhibition result in assay [6] is “inactive”. In assay [5], the Max increase result is “inactive”.
For `CCCNc1ncnc2c1ncn2[C@H]1C[C@H](OP(=O)(O)O)[C@@H](COP(=O)(O)O)O1`, in [7], the Max inhibition result is recorded as “Partial antagonist”. The Max increase result in assay [5] was “inactive”.
As to `O=c1[nH]cnc2c1ncn2[C@H]1C[C@H](OP(=O)(O)O)[C@@H](COP(=O)(O)O)O1`, the Max inhibition result in assay [7] is reported as “Partial antagonist”. In assay [5], the Max increase entry is “inactive”.
The molecule `C[n+]1cnc2c(ncn2[C@H]2C[C@H](OP(=O)(O)O)[C@@H](COP(=O)(O)O)O2)c1N` gave a Max inhibition in [1] of 100%. At P2Y purinoceptor 1 [2], this molecule had a pIC50 of 4.26. In addition, in assay [5], the Max increase entry is “inactive”.
With `Nc1nc(Cl)nc2c1ncn2[C@H]1C[C@H](OP(=O)(O)O)[C@@H](COP(=O)(O)O)O1`, the Max inhibition in [1] came out at 80%. At P2Y purinoceptor 1 [2], the pIC50 is 5.70. For the same molecule, the Max increase in [3] stood at 19%. Further, the pEC50 on P2Y purinoceptor 1 [4] is 6.19.
For `CO[C@@H]1[C@H](OP(=O)(O)O)[C@@H](COP(=O)(O)O)O[C@H]1n1cnc2c(N)ncnc21`, in that order: 65%, 4.91, 35% and 4.89.
Take `CN(C)c1ncnc2c1ncn2[C@H]1C[C@H](OP(=O)(O)O)[C@@H](COP(=O)(O)O)O1`: the Max inhibition in assay [1] came to 70%. In addition, the pIC50 at P2Y purinoceptor 1 [2] is 4.33. In addition, in assay [5], the Max increase result is “inactive”.
As to `CNc1ncnc2c1ncn2C1OC(COP(=O)(O)O)CC1OP(=O)(O)O` (stereo not given), in [1], the Max inhibition was 90%. For the same molecule, the pIC50 on P2Y purinoceptor 1 [2] was 6.49. This molecule registered a Max increase in [3] of 13%.
For the molecule `O=P(O)(O)OC[C@H]1O[C@@H](n2cnc3c(Cl)ncnc32)C[C@@H]1OP(=O)(O)O`, the Max inhibition result in [8] was “inactive”. For the same molecule, in assay [9], the Max increase result was “inactive”.
Take `Nc1ncnc2c1ncn2[C@@H]1O[C@H](COP(=O)(O)O)[C@H]2O[P@](=O)(O)O[C@H]21`: the pIC50 at P2Y purinoceptor 1 [2] is 4.90. In addition, at P2Y purinoceptor 1 [4], the pEC50 was 4.39.

These data come from ChEMBL document CHEMBL1131110, “Deoxyadenosine bisphosphate derivatives as potent antagonists at P2Y1 receptors” (J Med Chem, 1998).
